Source: the M2OR odorant receptor database
Changes are numbered by the printed parent chain.

Key:
Details in all cases: stereoisomer not certain
OR2A1 (Homo sapiens) = biological target: T1, OR2A1 (Homo sapiens) (UniProt Q8NGT9)
T1 sequence (whole entry): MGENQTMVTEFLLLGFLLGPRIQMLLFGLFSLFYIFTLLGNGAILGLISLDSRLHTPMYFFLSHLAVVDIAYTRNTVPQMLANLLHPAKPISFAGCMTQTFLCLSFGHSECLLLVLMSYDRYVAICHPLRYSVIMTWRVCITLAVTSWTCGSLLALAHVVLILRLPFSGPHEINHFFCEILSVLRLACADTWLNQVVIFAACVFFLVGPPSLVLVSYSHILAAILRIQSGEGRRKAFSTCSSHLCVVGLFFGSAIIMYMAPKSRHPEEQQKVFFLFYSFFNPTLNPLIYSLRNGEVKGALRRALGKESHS
In short: (§1)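 Each entry records the cell line, G-protein, co-transfected protein and tags used. Methods varied with the source, often transient luciferase assays in mammalian cell lines. A receptor–molecule pair is called responsive (active) if the original authors judged its signal statistically different from baseline and non-responsive (inactive) otherwise.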

OR1L3 (Homo sapiens) = biological target: T2, OR1L3 (Homo sapiens) (UniProt Q8NH93)
T2 sequence (whole entry): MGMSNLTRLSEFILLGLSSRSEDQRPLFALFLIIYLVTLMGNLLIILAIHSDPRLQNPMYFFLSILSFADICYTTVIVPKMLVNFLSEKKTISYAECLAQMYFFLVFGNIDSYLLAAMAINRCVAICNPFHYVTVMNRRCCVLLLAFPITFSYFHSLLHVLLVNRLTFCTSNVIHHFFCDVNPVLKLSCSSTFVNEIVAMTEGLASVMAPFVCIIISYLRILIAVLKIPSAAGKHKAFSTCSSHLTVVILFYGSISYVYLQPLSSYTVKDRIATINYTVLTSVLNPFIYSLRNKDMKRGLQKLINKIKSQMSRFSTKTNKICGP
In short: as §1

OR1L4 (Homo sapiens) = biological target: T3, OR1L4 (Homo sapiens) (UniProt Q8NGR5)
T3 sequence (whole entry): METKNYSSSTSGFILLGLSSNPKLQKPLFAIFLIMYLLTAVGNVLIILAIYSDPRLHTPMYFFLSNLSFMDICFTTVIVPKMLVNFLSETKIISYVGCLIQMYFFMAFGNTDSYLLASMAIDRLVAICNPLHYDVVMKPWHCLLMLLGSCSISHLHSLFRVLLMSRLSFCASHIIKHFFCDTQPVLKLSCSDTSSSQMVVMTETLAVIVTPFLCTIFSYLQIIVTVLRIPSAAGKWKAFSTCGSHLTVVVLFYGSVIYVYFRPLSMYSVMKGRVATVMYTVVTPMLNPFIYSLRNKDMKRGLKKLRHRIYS
In short: as §1

OR1L6 (Homo sapiens) = biological target: T4, OR1L6 (Homo sapiens) (UniProt Q8NGR2)
T4 sequence (whole entry): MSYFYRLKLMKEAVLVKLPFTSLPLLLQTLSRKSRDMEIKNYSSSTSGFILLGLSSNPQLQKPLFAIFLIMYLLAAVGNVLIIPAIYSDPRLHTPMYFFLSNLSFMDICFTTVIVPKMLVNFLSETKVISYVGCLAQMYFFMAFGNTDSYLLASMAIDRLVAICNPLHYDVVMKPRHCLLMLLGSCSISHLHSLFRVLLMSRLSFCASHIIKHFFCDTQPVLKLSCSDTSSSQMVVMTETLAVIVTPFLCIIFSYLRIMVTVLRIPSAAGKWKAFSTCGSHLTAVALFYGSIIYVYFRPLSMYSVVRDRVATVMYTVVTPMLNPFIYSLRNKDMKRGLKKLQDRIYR
In short: as §1

OR1L8 (Homo sapiens) = biological target: T5, OR1L8 (Homo sapiens) (UniProt Q8NGR8)
T5 sequence (whole entry): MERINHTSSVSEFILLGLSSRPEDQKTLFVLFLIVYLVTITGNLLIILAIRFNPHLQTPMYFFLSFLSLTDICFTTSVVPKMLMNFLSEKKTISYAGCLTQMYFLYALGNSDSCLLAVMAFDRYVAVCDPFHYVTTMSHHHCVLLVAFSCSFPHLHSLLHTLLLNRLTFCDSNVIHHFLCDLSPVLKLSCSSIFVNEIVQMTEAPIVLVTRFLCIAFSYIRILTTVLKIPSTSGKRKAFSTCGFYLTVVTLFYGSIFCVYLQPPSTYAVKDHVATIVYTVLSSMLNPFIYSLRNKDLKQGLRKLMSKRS
In short: as §1

OR1M1 (Homo sapiens) = biological target: T6, OR1M1 (Homo sapiens) (UniProt Q8NGA1)
T6 sequence (whole entry): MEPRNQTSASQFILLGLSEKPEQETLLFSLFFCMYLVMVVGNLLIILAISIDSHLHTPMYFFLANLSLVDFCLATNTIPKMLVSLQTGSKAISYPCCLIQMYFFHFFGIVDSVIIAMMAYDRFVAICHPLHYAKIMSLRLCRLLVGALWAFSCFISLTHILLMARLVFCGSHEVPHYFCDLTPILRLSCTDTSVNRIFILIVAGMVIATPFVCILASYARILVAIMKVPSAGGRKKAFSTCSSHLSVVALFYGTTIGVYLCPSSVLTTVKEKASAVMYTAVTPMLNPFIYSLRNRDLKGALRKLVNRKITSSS
In short: as §1

OR1N1 (Homo sapiens) = biological target: T7, OR1N1 (Homo sapiens) (UniProt Q8NGS0)
T7 sequence (whole entry): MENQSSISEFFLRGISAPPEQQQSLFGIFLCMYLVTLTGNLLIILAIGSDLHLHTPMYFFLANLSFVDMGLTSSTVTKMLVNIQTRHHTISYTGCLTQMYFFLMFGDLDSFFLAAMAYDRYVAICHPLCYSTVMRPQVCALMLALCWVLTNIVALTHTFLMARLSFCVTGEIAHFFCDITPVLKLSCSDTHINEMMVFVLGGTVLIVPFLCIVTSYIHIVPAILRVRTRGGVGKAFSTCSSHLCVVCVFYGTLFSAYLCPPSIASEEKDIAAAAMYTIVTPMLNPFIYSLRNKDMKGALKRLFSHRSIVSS
In short: as §1

OR1N2 = test system: T8, OR1N2
T8 sequence (whole entry): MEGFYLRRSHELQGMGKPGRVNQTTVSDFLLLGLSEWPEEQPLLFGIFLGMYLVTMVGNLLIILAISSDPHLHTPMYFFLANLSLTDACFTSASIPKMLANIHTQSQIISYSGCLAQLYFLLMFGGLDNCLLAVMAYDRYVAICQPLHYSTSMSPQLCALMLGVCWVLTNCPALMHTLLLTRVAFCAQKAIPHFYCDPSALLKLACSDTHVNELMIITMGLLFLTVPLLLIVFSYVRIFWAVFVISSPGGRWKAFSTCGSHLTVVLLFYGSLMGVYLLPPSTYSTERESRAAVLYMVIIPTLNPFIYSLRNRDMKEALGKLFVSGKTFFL
In short: as §1

OR1Q1 (Homo sapiens) = biological target: T9, OR1Q1 (Homo sapiens) (UniProt Q15612)
T9 sequence (whole entry): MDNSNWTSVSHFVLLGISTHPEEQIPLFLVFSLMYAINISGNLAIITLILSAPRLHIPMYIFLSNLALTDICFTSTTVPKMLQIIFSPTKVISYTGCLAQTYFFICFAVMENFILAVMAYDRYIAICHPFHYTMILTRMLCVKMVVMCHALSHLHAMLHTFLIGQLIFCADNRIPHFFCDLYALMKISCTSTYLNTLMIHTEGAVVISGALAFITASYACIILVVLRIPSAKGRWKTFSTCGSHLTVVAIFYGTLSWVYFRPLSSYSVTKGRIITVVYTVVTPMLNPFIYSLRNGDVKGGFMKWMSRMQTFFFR
In short: as §1

OR1S1 (Homo sapiens) = biological target: T10, OR1S1 (Homo sapiens) (UniProt Q8NH92)
T10 sequence (whole entry): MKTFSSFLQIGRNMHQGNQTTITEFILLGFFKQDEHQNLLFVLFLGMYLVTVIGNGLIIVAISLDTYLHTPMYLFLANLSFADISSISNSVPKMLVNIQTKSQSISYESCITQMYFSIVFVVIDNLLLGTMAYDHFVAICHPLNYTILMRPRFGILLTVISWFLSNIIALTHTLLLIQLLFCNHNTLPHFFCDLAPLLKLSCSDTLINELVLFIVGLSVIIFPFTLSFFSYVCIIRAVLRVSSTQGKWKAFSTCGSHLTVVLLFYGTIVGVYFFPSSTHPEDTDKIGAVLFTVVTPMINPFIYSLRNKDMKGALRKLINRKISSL
In short: as §1

OR1S2 (Homo sapiens) = biological target: T11, OR1S2 (Homo sapiens) (UniProt Q8NGQ3)
T11 sequence (whole entry): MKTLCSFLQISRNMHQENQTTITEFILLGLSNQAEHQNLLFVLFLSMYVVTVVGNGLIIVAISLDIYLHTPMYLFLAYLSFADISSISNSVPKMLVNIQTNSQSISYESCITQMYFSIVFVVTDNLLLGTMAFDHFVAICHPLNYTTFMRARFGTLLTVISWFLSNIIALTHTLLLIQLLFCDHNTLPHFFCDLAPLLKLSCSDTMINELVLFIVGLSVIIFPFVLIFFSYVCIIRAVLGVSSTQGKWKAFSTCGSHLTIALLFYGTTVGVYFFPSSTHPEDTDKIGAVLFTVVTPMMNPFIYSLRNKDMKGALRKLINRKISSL
In short: as §1

OR1L4 = test system: T12, OR1L4
T12 sequence (whole entry): T3 sequence (whole entry) with G234R
In short: as §1

OR1L6 = test system: T13, OR1L6
T13 sequence (whole entry): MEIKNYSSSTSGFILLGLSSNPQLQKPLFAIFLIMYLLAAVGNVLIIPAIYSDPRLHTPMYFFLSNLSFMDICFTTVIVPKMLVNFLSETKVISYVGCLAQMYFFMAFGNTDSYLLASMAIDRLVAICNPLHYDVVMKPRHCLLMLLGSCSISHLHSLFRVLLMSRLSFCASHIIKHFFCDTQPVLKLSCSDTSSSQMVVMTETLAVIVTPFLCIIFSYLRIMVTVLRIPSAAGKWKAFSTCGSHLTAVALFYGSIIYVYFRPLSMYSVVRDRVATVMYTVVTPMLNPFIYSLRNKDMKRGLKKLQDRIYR
In short: as §1

OR1L8 T27P R211P = test system: T14, OR1L8 T27P R211P
T14 sequence (whole entry): T5 sequence (whole entry) with T27P, R211P
In short: as §1

OR1N2 W37R = test system: T15, OR1N2 W37R
T15 sequence (whole entry): T8 sequence (whole entry) with W37R
In short: as §1

OR1Q1 = test system: T16, OR1Q1
T16 sequence (whole entry): T9 sequence (whole entry) with Q24R, I163M
In short: as §1

OR1S2 E17G = test system: T17, OR1S2 E17G
T17 sequence (whole entry): T11 sequence (whole entry) with E17G
In short: as §1

OR1S2 V225T G240R = test system: T18, OR1S2 V225T G240R
T18 sequence (whole entry): T11 sequence (whole entry) with V225T, G240R
In short: as §1

OR2A1 S168C = test system: T19, OR2A1 S168C
T19 sequence (whole entry): T1 sequence (whole entry) with S168C
In short: as §1

Measured: odorant receptor agonist call

CCCCCCCCCCCC(=O)OC
inactive: OR2A1 (Homo sapiens)

CCC(=O)O
inactive: OR2A1 (Homo sapiens)

CC(C)=CCCC(C)=CCCC(C)=CCO
inactive: OR2A1 (Homo sapiens)

CCCCCC(=O)C(C)C(C)=O (stereo not given)
not listed: OR1L4 | OR1L6 | OR1L8 T27P R211P | OR1N2 W37R | OR1Q1 | OR1S2 E17G | OR1S2 V225T G240R | OR2A1 S168C
inactive: all other assays above

CCCCCC(S)C(C)CO (stereo not given)
not listed: OR1L4 | OR1L6 | OR1L8 T27P R211P | OR1N2 W37R | OR1Q1 | OR1S2 E17G | OR1S2 V225T G240R | OR2A1 S168C
inactive: all other assays above

CCCCCCCC(=O)OC
inactive: OR2A1 (Homo sapiens)

CCCO
inactive: OR2A1 (Homo sapiens)

Cc1cnc(C)c(C)n1
not listed: OR1L6 (Homo sapiens)
inactive: all other assays above
